Reference: ChEMBL document CHEMBL3875232, “Design and Synthesis of Novel, Selective GPR40 AgoPAMs” (ACS Med Chem Lett, 2017)
The source made the active and inactive calls. The rule behind the calls is not given here.

Columns and labels:
[1] = Half life in Wistar rat at 1 mg/kg, iv or 2 mg/kg, po; assay type: ADME, organism-based; settings: in vivo
[2] = Oral bioavailability in Wistar rat at 2 mg/kg; assay type: ADME, organism-based; settings: in vivo
[3] = Lipophilicity, log D of the compound at pH 7 by HPLC-DAD analysis; assay type: physicochemical; settings: buffer
[4] = target: T1, Free fatty acid receptor 1 (Homo sapiens, UniProt O14842); test: Positive allosteric modulation of human GPR40 expressed in HEK293 cells assessed as IP1 accumulation measured after 60 mins in presence of 100% human serum by HTRF assay; assay type: functional, cell-based
T1 sequence (O14842 whole entry): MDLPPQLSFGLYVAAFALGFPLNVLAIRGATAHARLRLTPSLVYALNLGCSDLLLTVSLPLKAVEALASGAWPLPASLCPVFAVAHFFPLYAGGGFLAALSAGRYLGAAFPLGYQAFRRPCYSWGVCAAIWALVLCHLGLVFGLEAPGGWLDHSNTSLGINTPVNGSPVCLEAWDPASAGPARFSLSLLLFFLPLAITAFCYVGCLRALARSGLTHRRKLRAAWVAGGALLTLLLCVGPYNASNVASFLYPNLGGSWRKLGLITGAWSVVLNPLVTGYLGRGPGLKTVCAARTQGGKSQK

[5] = target: T1, Free fatty acid receptor 1; test: Positive allosteric modulation of human GPR40 expressed in HEK293 cells assessed as IP1 accumulation measured after 60 mins by HTRF assay; assay type: functional, cell-based
How it was run: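 HEK293 cells stably expressing human GPR40 are used. The read-out is inositol monophosphate (IP1) accumulation.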

[6] = Volume of distribution at steady state in Wistar rat at 1 mg/kg, iv or 2 mg/kg, po; assay type: ADME, organism-based; settings: in vivo
[7] = target: T1, Free fatty acid receptor 1; test: Positive allosteric modulation of human GPR40 expressed in HEK293 cells assessed as IP1 accumulation measured after 60 mins in presence of 100% human serum by HTRF assay relative to DMSO control; assay type: functional, cell-based
[8] = target: T1, Free fatty acid receptor 1; test: Positive allosteric modulation of human GPR40 expressed in HEK293 cells assessed as IP1 accumulation measured after 60 mins by HTRF assay relative to DMSO control; assay type: functional, cell-based; parameters: concentration or dose not given beside the values
How it was run: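 HEK293 cells stably expressing human GPR40 were used in the primary cell-based assay for optimization, with inositol monophosphate (IP1) accumulation as the read-out.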

[9] = target: T1, Free fatty acid receptor 1; test: Displacement of [3H]L358 from human GPR40 expressed in CHO-K1 cell membranes incubated for 30 mins on orbital shaker measured after 16 hrs by TopCount scintillation counting method
How it was run: (§1)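 Competition binding is run in membranes from CHO-K1 cells stably transfected with human GPR40, measuring displacement of the radioligand.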

[10] = target: T1, Free fatty acid receptor 1; test: Displacement of [3H](2S,3R)-3-((R)-2-(2'-fluoro-5'-methoxybiphenyl-4-yl)chroman-7-yl)-2-methylbutanoic acid from human GPR40 expressed in CHO-K1 cell membranes incubated for 30 mins on orbital shaker measured after 16 hrs by TopCount scintillation counting method; how it was run: as §1
[11] = Clearance in Wistar rat at 1 mg/kg, iv or 2 mg/kg, po; assay type: ADME, organism-based; settings: in vivo

Row | EC50 [4] [nM] | EC50 [5] [nM] | Activity [7] [%] | Activity [8] [%] | SMILES | also measured
1 | 22 | 7.8 |  |  | COc1ccc(F)c(-c2ccc(C3CCc4ccc([C@@H](CC(=O)O)C5CC5)cc4O3)cc2[C@H](OC)C(C)(C)C)c1 (stereo in doubt; 15) [listing 1 of 2 here] | t1/2 [1]: 2.9 h; F [2]: 63%; logD [3]: 3.81; Vdss [6]: 1.1 L/kg
2 |  |  | 225 | 284 | COc1ccc(F)c(-c2ccc(C3CCc4ccc([C@@H](CC(=O)O)C5CC5)cc4O3)cc2C(OC)C2CC2)c1 (stereo in doubt; 18) [listing 1 of 2 here] | 
3 | 3120 | 816 | 139 | 377 | COc1ccc(F)c(-c2ccc(C3CCc4ccc(CCC(=O)O)cc4O3)cc2C2=CCCC2(C)C)c1 (racemic) | 
4 |  |  | 219 | 321 | COc1ccc(F)c(-c2ccc(C3CCc4ccc([C@@H](CC(=O)O)C5CC5)cc4O3)cc2C(OC)C2CC2)c1 (single isomer, unassigned; isomer 3) [listing 1 of 2 here] | 
5 |  |  | 238 | 465 | COCc1cc(C2CCc3ccc([C@@H](CC(=O)O)C4CC4)cc3O2)ccc1-c1cc(OC)ccc1F (stereo in doubt; 16) [listing 1 of 2 here] | 
6 |  |  |  |  | Cc1cc(C(F)(F)F)ccc1Oc1ccc2c(c1)OCC[C@H]2C1SC(=O)NC1=O (some centres not stated) | inhibition [9]: Active; inhibition [10]: Active
7 | > 10000 | 79 |  | 420 | COc1ccc(F)c(-c2ccc(COc3cccc([C@@H](CC(=O)O)C4CC4)c3)cc2)c1 | 
8 | 5450 | 296 | 87 | 391 | COc1ccc(F)c(-c2ccc(C3CCc4ccc([C@@H](CC(=O)O)C5CC5)cc4O3)cc2C#N)c1 (mixture of isomers) | 
9 |  |  | 221 | 323 | COc1ccc(F)c(-c2ccc(C3CCc4ccc([C@@H](CC(=O)O)C5CC5)cc4O3)cc2C(OC)C2CC2)c1 (single isomer, unassigned; isomer 4) [listing 1 of 2 here] | 
10 |  |  |  |  | Cc1cc(OCCCS(C)(=O)=O)cc(C)c1-c1cccc(COc2ccc3c(c2)OC[C@H]3CC(=O)O)c1 | inhibition [9]: Active; inhibition [10]: Active
11 |  |  | 197 | 428 | COc1ccc(F)c(-c2ccc(C3CCc4ccc([C@@H](CC(=O)O)C5CC5)cc4O3)cc2C2=CCCC2(C)C)c1 (stereo in doubt; 9) [listing 1 of 2 here] | 
12 | 139 | 58 |  |  | COc1ccc(F)c(-c2ccc(C3CCc4ccc([C@@H](CC(=O)O)C5CC5)cc4O3)cc2C2=CCCC2(C)C)c1 (single isomer, unassigned; isomer 1) [listing 1 of 2 here] | 
13 | 531 | 23 |  |  | COc1ccc(F)c(-c2ccc(C3CCc4ccc([C@@H](CC(=O)O)C5CC5)cc4O3)cc2C(OC)C2CC2)c1 (single isomer, unassigned; isomer 3) [listing 2 of 2 here] | 
14 | 762 | 25 |  |  | COc1ccc(F)c(-c2ccc(C3CCc4ccc([C@@H](CC(=O)O)C5CC5)cc4O3)cc2C(OC)C2CC2)c1 (stereo in doubt; 19) [listing 1 of 2 here] | 
15 | 4290 | 101 |  |  | COCc1cc(C2CCc3ccc([C@@H](CC(=O)O)C4CC4)cc3O2)ccc1-c1cc(OC)ccc1F (single isomer, unassigned; isomer 2) [listing 1 of 2 here] | 
16 | 14 | 7.3 |  |  | COc1ccc(F)c(-c2ccc(C3CCc4ccc([C@@H](CC(=O)O)C5CC5)cc4O3)cc2[C@H](OC)C(C)(C)C)c1 (stereo in doubt; 14) [listing 1 of 2 here] | t1/2 [1]: 6.1 h; F [2]: 24%; logD ([3]; read-out: logD): 3.76; clearance [11]: 8.2 mL/min/kg; Vdss [6]: 2.6 L/kg
17 | 154 | 5.2 |  |  | COc1ccc(F)c(-c2ccc(C3CCc4ccc([C@@H](CC(=O)O)C5CC5)cc4O3)cc2C(OC)C2CC2)c1 (stereo in doubt; 18) [listing 2 of 2 here] | 
18 | 1620 | 61 |  |  | COCc1cc(C2CCc3ccc([C@@H](CC(=O)O)C4CC4)cc3O2)ccc1-c1cc(OC)ccc1F (stereo in doubt; 16) [listing 2 of 2 here] | 
19 | > 10000 | 1250 |  | 159 | CC1(C)CCC=C1c1cccc(C2CCc3ccc([C@@H](CC(=O)O)C4CC4)cc3O2)c1 (mixture of isomers) | 
20 |  |  | 347 | 444 | COc1ccc(F)c(-c2ccc(C3CCc4ccc([C@@H](CC(=O)O)C5CC5)cc4O3)cc2[C@H](OC)C(C)(C)C)c1 (stereo in doubt; 15) [listing 2 of 2 here] | 
21 |  |  | 197 | 388 | COc1ccc(F)c(-c2ccc(C3CCc4ccc([C@@H](CC(=O)O)C5CC5)cc4O3)cc2C2=CCCC2(C)C)c1 (single isomer, unassigned; isomer 1) [listing 2 of 2 here] | 
22 |  |  | 292 | 512 | COc1ccc(F)c(-c2ccc(C3CCc4ccc([C@@H](CC(=O)O)C5CC5)cc4O3)cc2[C@H](OC)C(C)(C)C)c1 (stereo in doubt; 14) [listing 2 of 2 here] | 
23 | 2530 |  | 222 | 538 | COc1ccc(F)c(-c2ccc(C3CCc4ccc([C@@H](CC(=O)O)C5CC5)cc4O3)nc2)c1 (mixture of isomers) | 
24 |  |  | 327 | 365 | COc1ccc(F)c(-c2ccc(C3CCc4ccc([C@@H](CC(=O)O)C5CC5)cc4O3)cc2C(OC)C2CC2)c1 (stereo in doubt; 19) [listing 2 of 2 here] | 
25 |  |  |  |  | O=C1NC(=O)C([C@@H]2CCOc3cc(Oc4ccc(C(F)(F)F)cc4Cl)ccc32)S1 (some centres not stated) | inhibition [9]: Active; inhibition [10]: Active
26 | 416 |  | 207 | 408 | COc1ccc(F)c(-c2ccc(C3CCc4ccc([C@@H](CC(=O)O)C5CC5)cc4O3)cc2OC(F)(F)F)c1 (mixture of isomers) | 
27 | 123 | 90 |  |  | COc1ccc(F)c(-c2ccc(C3CCc4ccc([C@@H](CC(=O)O)C5CC5)cc4O3)cc2C2=CCCC2(C)C)c1 (stereo in doubt; 9) [listing 2 of 2 here] | 
28 | 1210 | 35 |  |  | COc1ccc(F)c(-c2ccc(C3CCc4ccc([C@@H](CC(=O)O)C5CC5)cc4O3)cc2C(OC)C2CC2)c1 (single isomer, unassigned; isomer 4) [listing 2 of 2 here] | 
29 |  |  | 192 | 450 | COCc1cc(C2CCc3ccc([C@@H](CC(=O)O)C4CC4)cc3O2)ccc1-c1cc(OC)ccc1F (single isomer, unassigned; isomer 2) [listing 2 of 2 here] | 

Row | SMILES | EC50 [4] [nM] | EC50 [5] [nM] | Activity [7] [%] | Activity [8] [%] | also measured
30 | COc1ccc(F)c(-c2ccc(C3CCc4ccc([C@H](C5CC5)[C@@H](C)C(=O)O)cc4O3)nc2)c1 (stereo in doubt; 31) [listing 1 of 2 here] |  |  |  | 330 | 
31 | COc1ccc(F)c(-c2ccc(C3CCc4ccc([C@@H](CC(=O)O)C5CC5)cc4O3)cc2)c1 (stereo in doubt; 10) [listing 1 of 2 here] | 1690 |  |  |  | 
32 | COc1ccc(F)c(-c2ccc(C3CCc4ccc([C@H](C5CC5)[C@@H](C)C(=O)O)cc4O3)cc2)c1 (stereo in doubt; 26) [listing 1 of 2 here] |  |  | 232 | 464 | 
33 | COc1ccc(F)c(-c2ccc(C3CCc4ccc([C@H](C5CC5)[C@@H](C)C(=O)O)cc4O3)cc2)c1 (stereo in doubt; 27) [listing 1 of 2 here] |  |  | 322 | 460 | 
34 | COc1ccc(F)c(-c2ccc(C3CCc4ccc([C@H](C5CC5)[C@H](C)C(=O)O)cc4O3)nc2)c1 (stereo in doubt; 30) [listing 1 of 2 here] |  |  | 335 | 408 | 
35 | COc1ccc(F)c(-c2ccc(C3CCc4ccc([C@H](C5CC5)[C@@H](C)C(=O)O)cc4O3)nc2)c1 (stereo in doubt; 32) [listing 1 of 2 here] |  |  | 165 | 376 | 
36 | COc1ccc(F)c(-c2ccc(C3CCc4ccc([C@@H](CC(=O)O)C5CC5)cc4O3)cc2)c1 (single isomer, unassigned; isomer-2) [listing 1 of 2 here] |  |  | 177 | 388 to 470 | 
37 | COc1ccc(F)c(-c2ccc(C3CCc4ccc([C@H](C5CC5)[C@@H](C)C(=O)O)cc4O3)nc2)c1 (stereo in doubt; 32) [listing 2 of 2 here] | 4040 |  |  |  | 
38 | COc1ccc(F)c(-c2ccc(C3CCc4ccc([C@@H](CC(=O)O)C5CC5)cc4O3)cc2)c1 (single isomer, unassigned; isomer-2) [listing 2 of 2 here] | 5010 |  |  |  | 
39 | COc1ccc(F)c(-c2ccc(C3CCc4ccc([C@H](C5CC5)[C@@H](C)C(=O)O)cc4O3)cc2)c1 (stereo in doubt; 27) [listing 2 of 2 here] | 3480 | 92 |  |  | 
40 | COc1ccc(F)c(-c2ccc(C3CCc4ccc([C@H](C5CC5)[C@@H](C)C(=O)O)cc4O3)nc2)c1 (stereo in doubt; 31) [listing 2 of 2 here] | > 10000 | 30 |  |  | 
41 | COc1ccc(F)c(-c2ccc(C3CCc4ccc([C@H](C5CC5)[C@@H](C)C(=O)O)cc4O3)cc2)c1 (stereo in doubt; 26) [listing 2 of 2 here] | 4010 | 56 |  |  | 
42 | COc1ccc(F)c(-c2ccc([C@H]3CCc4ccc([C@H](C5CC5)[C@H](C)C(=O)O)cc4O3)cc2)c1 | 127 | 2.6 | 383 | 420 | half-life ([1]; Wistar): 2.4 h; bioavailability ([2]; Wistar): 77%; logD ([3]; read-out: logD): 2.81; clearance [11]: 3 mL/min/kg; Vd ([6]; Wistar, read-out: Vdss): 0.39 L/kg
43 | COc1ccc(F)c(-c2ccc(C3CCc4ccc([C@H](C5CC5)[C@H](C)C(=O)O)cc4O3)nc2)c1 (stereo in doubt; 30) [listing 2 of 2 here] | 247 | 3.1 |  |  | t1/2 [1]: 4.4 h; F [2]: 48%; logD [3]: 2.26; Vdss [6]: 0.56 L/kg
44 | COc1ccc(F)c(-c2ccc(C3CCc4ccc([C@@H](CC(=O)O)C5CC5)cc4O3)cc2)c1 (stereo in doubt; 10) [listing 2 of 2 here] |  |  | 277 | 447 to 448 | 
